# ChEMBL document CHEMBL1143660, “Structure-activity relationship studies of a series of novel delta-lactam-based histone deacetylase inhibitors” (J Med Chem, 2007)
# Activity calls are given as the source filed them. The calls are words filed in the database; no cut-off is given here.
# Key:
# RAW264.7 [1] = test: Inhibition of LPS-stimulated TNFalpha production in RAW264.7 cells after 24 hrs by ELISA; assay type: functional, cell-based; conditions: Mus musculus, RAW264.7, 24 h
# RAW264.7 [2] = test: Inhibition of LPS-stimulated NO production in RAW264.7 cells after 24 hrs […]; assay type: functional, cell-based; conditions: Mus musculus, RAW264.7, 24 h
# How it was run: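 RAW264.7 murine macrophages stimulated with LPS and treated with inhibitor at 0.1 to 10 µM; suppression of NO production measured and IC50 calculated; values are means of at least three experiments.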
# Histone deacetylase = test: Inhibition of HDAC in HeLa cells by fluorescent activity assay; assay type: cell-based, Homo sapiens
# MDA-MB-231 [3] = test: Inhibition of tumor growth in MDA-MB-231 cells xenografted BALA/c nude mouse at 30 mg/kg, ip; assay type: functional, Homo sapiens; conditions: MDA-MB-231, ip, route intraperitoneal
# MDA-MB-231 [4] = test: Growth inhibition of human MDA-MB-231 cells by SRB assay; assay type: functional
# PC-3 = test: Growth inhibition of PC3 cells by SRB assay; assay type: functional; conditions: Homo sapiens
# NCI-H23 = test: Growth inhibition of NCI-H23 cells by SRB assay; assay type: functional; conditions: Homo sapiens
# ACHN = test: Growth inhibition of ACHN cells by SRB assay; assay type: functional; conditions: Homo sapiens
# HCT-15 = test: Growth inhibition of HCT15 cells by SRB assay; assay type: functional, Homo sapiens
# LOX IMVI = test: Growth inhibition of LOX-IMVI cells by SRB assay; assay type: functional; conditions: Homo sapiens
SMILES,IC50 (RAW264.7 [1]) [µM],IC50 (RAW264.7 [2]) [µM],IC50 (Histone deacetylase) [µM],"GI50 (MDA-MB-231 [4]; Homo sapiens, MDA-MB-231) [µM]",other results
O=C(CCC1=CCCN(CCCCc2ccccc2)C1=O)NO,1.3,1.8,0.13,1.5,"inhibition in vivo at 30 mg/kg (MDA-MB-231 [3]): 51%; GI50 (PC-3): 1.32 µM; GI50 (NCI-H23): 5.14 µM; GI50 (ACHN): 2.5 µM; GI50 (HCT-15; Homo sapiens, HCT-15): 5.37 µM"
COc1ccc(CN2CCC=C(CCC(=O)NO)C2=O)c(OC)c1,5.06,5.2,,2.67,"GI50 (PC-3): 4.55 µM; IC50 (Histone deacetylase; read-out: IC50): 0.5 µM; GI50 (ACHN): 9.58 µM; GI50 (LOX IMVI): 6.63 µM; GI50 (HCT-15; Homo sapiens, HCT-15): 7.98 µM"
O=C(CCC1=CCCN(CCCc2ccccc2)C1=O)NO,1.1,2.71,0.27,0.5,"GI50 (PC-3): 5.04 µM; GI50 (NCI-H23): 3.79 µM; GI50 (ACHN): 1.17 µM; GI50 (LOX IMVI): 3.34 µM; GI50 (HCT-15; Homo sapiens, HCT-15): 4.99 µM"
O=C(CCC1=CCCN(CCc2ccccc2)C1=O)NO,1.9,4.27,,1.62,"GI50 (PC-3): 8.58 µM; IC50 (Histone deacetylase; read-out: IC50): 0.35 µM; GI50 (ACHN): 7.76 µM; GI50 (LOX IMVI): 5.84 µM; GI50 (HCT-15; Homo sapiens, HCT-15): 8.16 µM"
CN1CCC=C(CCC(=O)NO)C1=O,> 10,> 10,> 10,,
C=CCN1CCC=C(CCC(=O)NO)C1=O,11,> 10,,,IC50 (Histone deacetylase; read-out: IC50): 4.27 µM
O=C(CCCCCCC(=O)Nc1ccccc1)NO [VORINOSTAT],,,,,GI50 (MDA-MB-231 [4]): 0.66 µM; GI50 (HCT-15): 0.82 µM

# Second part, led by results:
IC50 (RAW264.7 [1]) [µM],IC50 (RAW264.7 [2]) [µM],IC50 (Histone deacetylase) [µM],SMILES,"GI50 (MDA-MB-231 [4]; Homo sapiens, MDA-MB-231) [µM]",other results
> 10,> 10,> 10,O=C(CC1=CCCN(CCCc2ccccc2)C1=O)NO,,
> 10,6.57,3.21,O=C(CCCC1=CCCN(CCCc2ccccc2)C1=O)NO,,
> 10,> 10,> 10,O=C(CC1=CCCN(CCc2ccccc2)C1=O)NO,,
3.31,3.09,,O=C(CCC1=CCCN(Cc2ccccc2)C1=O)NO,4.26,IC50 (Histone deacetylase; read-out: IC50): 0.67 µM; Activity (HCT-15; Homo sapiens): inactive
> 10,> 10,> 10,O=C(CC1=CCCN(CCCCc2ccccc2)C1=O)NO,,
> 10,> 10,> 10,O=C(CC1=CCCN(Cc2ccccc2)C1=O)NO,,
> 10,> 10,> 10,O=C(CCCC1=CCCN(CCc2ccccc2)C1=O)NO,,
> 10,6.74,> 10,O=C(CCCC1=CCCN(CCCCc2ccccc2)C1=O)NO,,
